Screening results from PubChem.
This is a sample that favours compounds with a hit; in the whole collection about 4.1% have one here.
FLuc stim CS – FLuc activators, initial screening, artefact control for FLuc-dependent activation tests, biochemical, ATPlite luminescence; ATPlite luciferase biochemical, 10 min; 0 = ATP-free wells, 1 = DMSO control; activation factor at 10 µM; 200,000 tested, under 10 active;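 active means luciferase activation factor, scaled between plate controls, of at least 2 with compound at 10 µM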
Target sequence (P08659 whole entry, looked up): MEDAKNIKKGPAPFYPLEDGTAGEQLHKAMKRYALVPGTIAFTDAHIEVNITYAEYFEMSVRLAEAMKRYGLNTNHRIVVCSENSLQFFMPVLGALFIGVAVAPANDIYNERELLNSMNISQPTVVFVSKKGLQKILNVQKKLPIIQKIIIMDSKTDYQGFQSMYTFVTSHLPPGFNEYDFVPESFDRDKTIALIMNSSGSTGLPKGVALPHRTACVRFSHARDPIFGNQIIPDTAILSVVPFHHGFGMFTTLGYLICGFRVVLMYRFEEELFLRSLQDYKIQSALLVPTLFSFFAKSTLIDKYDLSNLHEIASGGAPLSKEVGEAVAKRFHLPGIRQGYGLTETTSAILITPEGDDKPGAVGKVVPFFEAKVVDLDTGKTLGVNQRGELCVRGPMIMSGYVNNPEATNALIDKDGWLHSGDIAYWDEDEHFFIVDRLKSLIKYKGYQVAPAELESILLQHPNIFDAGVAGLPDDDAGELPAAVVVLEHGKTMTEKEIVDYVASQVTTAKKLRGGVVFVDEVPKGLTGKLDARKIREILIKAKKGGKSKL
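System: Luciferase/luciferin detection reagent, cell-free biochemical luciferase assay | Medium: PBS buffer for ATP | Dosing: Test compounds dosed from 2 mM stocks in 100% DMSO | Timing: 10 min at ambient temperature | Signal: Luminescence measurement of luciferase light output | Evaluation: Luciferase activation, seen as luminescence increase over controls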
FLuc inh counter – firefly luciferase enzyme inhibitors, primary screen, artefact control for luciferase-based inhibitor screens, biochemical, luminescence, ATPLite; 200,000 tested, 1.5% active; 10 min; Luciferin 4-monooxygenase (Photinus pyralis), P08659; inhibition, % at 10 µM;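 active means inhibition above about 50% when tested at 10 µM, limit read from the data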
NF-kB neuron act – activators of NF-kB expression in neurons, primary screen, cell-based, HTS | human neuronal cells, NF-kB reporter expression; stronger effect = higher value | fold change at 12.5 µM | 190,000 tested, 1.6% active | AID 1239, 2008; in the data active means fold change above about 3.3
APP 5'UTR act – activators of APP 5'UTR luciferase reporter, primary screen, SH-SY5Y cells; activation, % at 2 µM; SH-SY5Y APP 5'UTR luciferase reporter, luminescence; zero percent = DMSO vehicle wells; AID 1276, 2008; 190,000 tested, 1% active;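 active means activation above a set limit, based on mean plus 3 SD of controls, cut at about 140% in these data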
STAT1 activator – STAT1 signaling activators, primary screen, cell-based, HTS, luciferase reporter; NIH 3T3 STAT1-luciferase reporter, IFN-gamma, luminescence; 100% = IFN-gamma alone, no compound; activation (% of control), % at 5.5 µM; 200,000 tested, 2.6% active;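 active means activation above the screen-wide mean activation plus 3 SD, cut at about 130% in these data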
Of the large screens only hits and unclear results are named; the others gave an inactive call.

O=C1CSC(=S)N1Cc1cccnc1	NF-kB neuron act 4.8
Cc1cc2nccc(-c3ccccn3)n2n1	none
CC1CN(C(=S)SCCN2Cc3ccccc3C2=O)CC(C)O1 (stereo not drawn)	none
CCNS(=O)(=O)c1ccc(NC(=O)c2cccnc2)cc1	none
Cc1ccc2nc(-c3cccc(N)c3)oc2c1	FLuc inh counter 93, NF-kB neuron act 3.9 (no result: APP 5'UTR act)
CCOC(=O)c1c(N)sc(C(=O)Nc2ccccc2)c1C	FLuc inh counter 84, NF-kB neuron act 7.1, APP 5'UTR act 222
Cn1cc(Cl)c(C(=O)Nc2nc3ccc([N+](=O)[O-])cc3s2)n1	none
O=C(CCc1nc2ccccc2s1)Nc1ccccc1	none
Cc1ccnc(NC(=O)CCCOc2cc(=O)n(C)c3ccccc23)c1	NF-kB neuron act 7.58
CC1(C)N=C(N)N=C(N)N1c1ccccc1	NF-kB neuron act 3.84
CCOc1ccccc1C1C(C(=O)Nc2ccccc2OC)=C(C)Nc2nnnn21 (stereo not drawn)	none
CCOc1ccc(/C=C/C(=O)Nc2cccc(C(C)=O)c2)cc1	FLuc inh counter 64, STAT1 activator 136
COc1ccc(-c2cc(=Nc3ccc(C)cc3)c3ccccc3o2)cc1	none
O=C(Cc1ccccc1[N+](=O)[O-])NCc1ccc(Cl)cc1	none
Cc1cc(NCCCN2CCOCC2)n2ncc(-c3ccccc3)c2n1	NF-kB neuron act 4.4, APP 5'UTR act 156, STAT1 activator 147
Cc1ccc(NC(=O)C(=O)Nc2ccc(C)cn2)nc1	none
Cc1ccc(NC(=O)C(=O)NCC2CCCO2)cc1C (stereo not drawn)	STAT1 activator 142
N#Cc1c(-c2cccs2)cc(C2CC2)nc1SCC(N)=O	none
CC(=O)c1c(C)[nH]c(C(=O)OCCCCN2C(=O)c3ccccc3C2=O)c1C	none
Cc1ccccc1-c1nc2ccccc2[nH]1	STAT1 activator 133
CCOC(=O)C(C)N1C(=O)S/C(=C/c2cc(C)n(-c3ccccn3)c2C)C1=O (stereo not drawn)	APP 5'UTR act 140.0
C/C(=N\NC(=O)C(N)=O)c1ccc(Br)cc1	none
CCC1CCCCN1C(=O)Cn1nc([N+](=O)[O-])c(Cl)c1C (stereo not drawn)	none
CCc1ccc(C(=O)NC(=S)Nc2ccc3c(c2)OCCO3)cc1	NF-kB neuron act 5.4, APP 5'UTR act 136, STAT1 activator 146
O=C(Nc1ccc(N2CCCC2)c(Cl)c1)c1cccs1	FLuc inh counter 66.0, NF-kB neuron act 7.43, APP 5'UTR act 234.6, STAT1 activator 142.1
O=C(CCCN1C(=O)c2cccc3cccc(c23)C1=O)Nc1ccon1	none
c1ccc(OCCSc2nnnn2C2CCCCC2)cc1	APP 5'UTR act 142, STAT1 activator 133 (no result: NF-kB neuron act)
CC(C)c1ccc(NC(=O)c2cccc(Br)c2)cc1	STAT1 activator 140.3
O=C1c2ccccc2CN1CCSC(=S)N1CCSCC1	STAT1 activator 134.2
C/C(=N\NC(=O)c1ccccc1C)c1ccc(NC(=O)c2cccs2)cc1	none
Cc1ccc(-c2nc(NCc3ccco3)n(S(C)(=O)=O)n2)cc1	STAT1 activator 144.0
O=C(NC1CCCC1)C(c1ccc(F)cc1)N(Cc1ccccc1Cl)C(=O)CCl (stereo not drawn)	none
CCOC(=O)c1sc(NC(=O)c2ccc(OC)cc2)nc1C	none
CCCCCCCc1ccc(-c2ccc(O)cc2)nc1	none
O=C(Nc1ccc(N2CCCC2)cc1)c1ccccc1F	FLuc inh counter 71, APP 5'UTR act 137, STAT1 activator 149
C/C(CC(=O)Nc1cccc(Cl)c1Cl)=N\NC(=O)c1ccccc1C	none
CCOC(=O)c1sc(-c2ccccn2)nc1C	none
CNC(=O)NC(=O)C(C)OC(=O)c1cc2c(s1)CCCCC2 (stereo not drawn)	none
Cc1nc(NC(=O)c2ccc(Br)o2)sc1C	NF-kB neuron act 4.7, STAT1 activator 130.3
Cc1ccc(NC(=S)NCc2ccccc2)cc1S(=O)(=O)N1CCCCC1	none
Cc1ccc2nc3ccc(N4CCCCCCC4)nn3c(=O)c2c1	FLuc inh counter 62.3, STAT1 activator 143.6
Cc1nc2ccc(NC(=O)c3ccc4ccccc4n3)cc2s1	STAT1 activator 135
CCNC(=O)O/N=C(\C)c1sc(-c2ccc(Cl)cc2)nc1C	NF-kB neuron act 7.07, APP 5'UTR act 160.4, STAT1 activator 143.8
O=C1c2ccccc2C(=O)C1c1ccnc2ccccc12	FLuc inh counter 91.2, APP 5'UTR act 146.1 (no result: NF-kB neuron act)
Cc1cc(/C=C2\NC(=S)N(C)C2=O)ccc1N1CCCC1	STAT1 activator 137.5
S=C(NNc1ccc2ccccc2c1)NC1CCCCC1	none
CNC(=O)c1cc2c(ccc3ccccc32)o1	STAT1 activator 133
